Results: ChEMBL document CHEMBL1156462, “Seco-pregnane steroids target the subgenomic RNA of alphavirus-like RNA viruses” (Proc Natl Acad Sci U S A, 2007)
Calls of active or inactive are those of the source. No cut-off for these calls is given here.

What was measured:
[1] = system: Eastern equine encephalitis virus; experiment: Antiviral activity against Eastern equine encephalitis virus in BHK21 cells assessed as inhibition of virus-induced cytopathogenicity; assay type: functional, organism-based; settings: BHK-21
Sindbis virus [2] = experiment: Reduction of Sindbis virus infection-induced mortality rate in newborn BALB/c mouse assessed as long term survivors at 100 mg/kg; assay type: functional
Procedure, shortened: (§1)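 Newborn BALB/c mice, 2–3 days old, ≈2 g, were inoculated intracerebrally with 20 μl medium holding 100 × LD50 SINV. Compound (20 μl, 5, 50 or 100 mg/kg BW) was mixed into the inoculum. There were 11 mice per group, counted at 3–7 days. Virus-alone and compound-alone controls were included.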

Tobacco mosaic virus [3] = experiment: Inhibition of TMV U1 replication in tobacco BY2 protoplast by local lesion assay using Chenopodium quinoa leaves; assay type: functional, organism-based
Procedure, shortened: (§2)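 TMV premixed with compound at a range of concentrations used to inoculate tobacco BY-2 protoplasts; virus multiplication then assayed by counting local lesions on the local lesion host Chenopodium quinoa.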

Influenza A virus = experiment: Antiviral activity against influenza A virus in Madin-Darby kidney cells assessed as inhibition of virus-induced cytopathogenicity; assay type: functional, organism-based
Procedure, shortened: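 Influenza A virus was tested on Madin–Darby canine kidney cells seeded at 2 × 10⁵ per well 24 h before use. Infection used the dose causing 100% CPE at 3 dpi. Compound was premixed with virus at final 100–0 nM (8 levels). Uninfected and virus-only controls were included per plate. Read-out was 50% inhibition of cytopathogenicity.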

Measles morbillivirus = experiment: Antiviral activity against measles virus in Veto cells assessed as inhibition of virus-induced cytopathogenicity; assay type: functional, organism-based
Procedure, shortened: (§3)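 Cells seeded at 2 × 10⁵ per well 24 h before use (BHK-21 for GETV, H9 for HIV, CIK for Reovirus, 983A for adenovirus, Veto for measles virus). Infected at a dose giving 100% cytopathic effect at 3 dpi; virus premixed with compound at final 100, 50, 10, 3, 2, 1.5, 1, 0 nM. Infected and uninfected untreated controls on each plate.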

[4] = Selectivity index, ratio of CC50 for BHK21 cells to EC50 for Sindbis virus; assay type: toxicity, cell-based, BHK-21; settings: hamster, read-out: Ratio CC50/EC50
Procedure, shortened: (§4)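 SINV XJ-160 at 2 × 10⁵ pfu/ml was premixed with compound for 15 min. It was then adsorbed 1 h to BHK-21 cells, MOI 0.01, in quadruplicate. Cells were washed and kept in DMEM/5% FBS at 37°C. CC50 was 50% inhibition of uninfected BHK-21 proliferation. Index = CC50/EC50.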

Getah virus = experiment: Antiviral activity against Getah virus in BHK21 cells assessed as inhibition of virus-induced cytopathogenicity; assay type: functional, organism-based; settings: BHK-21; procedure, shortened: as §3
Sindbis virus [5] = experiment: Reduction of mortality rate in Sindbis virus-infected newborn BALB/c mouse assessed as long term survivors at 5 mg/kg; assay type: functional; procedure, shortened: as §1
Sindbis virus [6] = experiment: Reduction of Sindbis virus infection-induced mortality rate in newborn BALB/c mouse assessed as mouse survival at 100 mg/kg administered 4 hrs before viral infection; assay type: functional, organism-based; set-up: dose 100 mg/kg
Procedure, shortened: (§5)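 Newborn BALB/c mice (2–3 days old, ≈2 g), 11 per group, given 20 μl compound at 100 mg/kg BW 1 or 4 h before intracerebral inoculation with 20 μl medium containing 100 × LD₅₀ SINV. Survivors counted at 3, 4, 5, 6 and 7 days after inoculation.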

Tobacco mosaic virus [7] = experiment: Inhibition of TMV U1 multiplication in tobacco BY2 protoplast at 50 nM assessed as local lesion size on Chenopodium quinoa leaves by local lesion assay; assay type: functional
[8] = Cytotoxicity against hamster BHK21 cells; assay type: cell-based, Mesocricetus auratus, BHK-21
unidentified adenovirus = experiment: Antiviral activity against adenovirus in 983A cells assessed as inhibition of virus-induced cytopathogenicity; assay type: functional, organism-based; procedure, shortened: as §3
Sindbis virus [9] = experiment: Decrease in Sindbis virus XJ160 accumulation in BHK21 cells […] by ELISA; assay type: functional, organism-based; settings: XJ160, BHK-21
Procedure, shortened: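 BHK-21 cells inoculated with SINV XJ-160 premixed with compound (MOI 0.01, 15-min pretreatment, 1-h adsorption). Virus accumulation measured by ELISA as blank-subtracted OD₄₅₀, averaged over nine repeats per concentration.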

Sindbis virus [10] = experiment: Antiviral activity against Sindbis virus in BHK21 cells assessed as inhibition of virus-induced cytopathogenicity; assay type: functional, organism-based; settings: BHK-21
Sindbis virus [11] = experiment: Reduction of Sindbis virus infection-induced mortality rate in newborn BALB/c mouse assessed as mouse survival at 100 mg/kg administered 1 hr before viral infection; assay type: functional, organism-based; set-up: dose 100 mg/kg; procedure, shortened: as §5
Tobacco mosaic virus [12] = experiment: Decrease in TMV U1 coat protein level in TMV infected tobacco BY2 protoplast at 50 nM by Western blot analysis; assay type: functional, organism-based
Procedure, shortened: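 BY-2 protoplasts (5 ml, 1.5 × 10⁶/ml) infected with TMV pretreated with compound; total protein extracted and coat protein detected by Western blot.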

[13] = system: Human immunodeficiency virus; experiment: Antiviral activity against HIV in human H9 cells assessed as inhibition of virus-induced cytopathogenicity; assay type: functional, organism-based; settings: Human immunodeficiency virus 1, H9; procedure, shortened: as §3
Tobacco mosaic virus [14] = experiment: Inhibition of TMV U1 multiplication in tobacco BY2 protoplast at 50 nM assessed as inhibition of local lesions on Chenopodium quinoa leaves by local lesion assay after 3 days postinfection; assay type: functional; settings: U1, 72 h; procedure, shortened: as §2
Tobacco mosaic virus [15] = experiment: Inhibition of TMV U1 multiplication in tobacco BY2 protoplast at 20 nM assessed as local lesion size on Chenopodium quinoa leaves by local lesion assay; assay type: functional
Sindbis virus [16] = experiment: Reduction of Sindbis virus infection-induced mortality rate in newborn BALB/c mouse assessed as survivors at 100 mg/kg administered 4 hrs before infection after 7 days; assay type: functional
Procedure, shortened: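 Newborn BALB/c mice, 2–3 days old, ≈2 g, received 20 μl compound at 100 mg/kg BW 1 or 4 h before intracerebral inoculation with 20 μl containing 100 × LD50 SINV. There were 11 mice per group, with survivors counted at 3, 4, 5, 6 and 7 days.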

Tobacco mosaic virus [17] = experiment: Reduction of coat protein sgRNA level in TMV U1 infected tobacco BY2 protoplast at 50 nM administered after 4 hrs postinfection; assay type: functional, organism-based
Procedure, shortened: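 BY-2 protoplasts infected with TMV supplemented with compound up to 50 nM; total RNA extracted by TRIzol 4 h after infection, and CP sgRNA, I₂ sgRNA and genomic RNA detected by Northern blot with CP gene probe, 28S rRNA as loading control.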

[18] = Selectivity index, ratio of CC50 for hamster BHK21 cells to EC50 for Sindbis virus XJ160; assay type: toxicity, cell-based, BHK-21; settings: read-out: Ratio CC50/EC50; procedure, shortened: as §4
Tobacco mosaic virus [19] = experiment: Inhibition of TMV U1 multiplication in tobacco BY2 protoplast at 40 nM assessed as inhibition of local lesions on Chenopodium quinoa leaves by local lesion assay after 3 days postinfection; assay type: functional; settings: U1, 72 h; procedure, shortened: as §2
Tobacco mosaic virus [20] = experiment: Inhibition of TMV U1 multiplication in tobacco BY2 protoplast at 20 nM assessed as inhibition of local lesions on Chenopodium quinoa leaves by local lesion assay after 3 days postinfection; assay type: functional; settings: U1, 72 h; procedure, shortened: as §2
Sindbis virus [21] = experiment: Decrease in 26S sgRNA level in Sindbis virus XJ160 infected BHK21 cells after 3 hrs postinfection; assay type: functional, organism-based; settings: BHK-21
Procedure, shortened: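 BHK-21 cells infected with SINV XJ-160 premixed with compound at MOI 10 in quadruplicate. Viral RNAs quantified at 3 hpi by Northern blot, with β-actin RNA as loading comparison.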

Tobacco mosaic virus [22] = experiment: Inhibition of TMV U1 multiplication in tobacco BY2 protoplast at 30 nM assessed as local lesion size on Chenopodium quinoa leaves by local lesion assay; assay type: functional
[23] = system: Japanese encephalitis virus; experiment: Antiviral activity against Japanese encephalitis virus in C6 cells assessed as inhibition of virus-induced cytopathogenicity; assay type: functional, organism-based

Structure (SMILES): CO[C@@H]1C[C@H](O[C@H]2CC[C@@]3(C)C(=CC[C@H]4C(=O)OC5CO[C@]6(C)OC=C(CC[C@@H]43)[C@H]56)C2)O[C@H](C)[C@H]1O[C@H]1C[C@H](O)[C@H](O[C@@H]2C[C@@H](OC)[C@H](O[C@@H]3O[C@H](CO)[C@@H](O[C@@H]4O[C@H](CO)[C@@H](O)[C@H](O)[C@H]4O)[C@H](O)[C@H]3O)[C@@H](C)O2)[C@@H](C)O1 (some centres not stated) [PANICULATUMOSIDE C]
- EC50 [1]: 2 nM
- Activity (Sindbis virus [2]): 100%
- IC50 (Tobacco mosaic virus [3]): 25 nM
- EC50 (Influenza A virus): > 20000 nM
- EC50 (Measles morbillivirus): > 25000 nM
- selectivity ratio [4]: 11000
- EC50 (Getah virus): 1 nM
- Activity (Sindbis virus [5]): 18%
- Activity (Sindbis virus [6]): Toxic
- Activity (Tobacco mosaic virus [7]): 0 mm
- CC50 [8]: 16500 nM
- EC50 (unidentified adenovirus): > 25000 nM
- EC50 (Sindbis virus [9]): 1.5 nM
- EC50 (Sindbis virus [10]): 1.5 nM
- Activity (Sindbis virus [11]): Toxic
- Activity (Tobacco mosaic virus [12]): Active
- EC50 [13]: > 25000 nM
- inhibition at 0.05 µM (Tobacco mosaic virus [14]): 100%
- Activity (Tobacco mosaic virus [15]): 1.6 mm
- Activity (Sindbis virus [16]): 30%
- Activity (Tobacco mosaic virus [17]): Active
- selectivity ratio [18]: 11000
- inhibition at 0.04 µM (Tobacco mosaic virus [19]): 93%
- inhibition at 0.02 µM (Tobacco mosaic virus [20]): 40%
- Activity (Sindbis virus [21]): Dose-dependent effect
- Activity (Tobacco mosaic virus [22]): 1.1 mm
- EC50 [23]: > 25000 nM
